Results taken from ChEMBL document CHEMBL1212827, “Unnatural amino acid side chains as S1, S1', and S2' probes yield cationic antimicrobial peptides with stability toward chymotryptic degradation” (J Med Chem, 2010).
In brackets after ≈: the same amount, converted by molar mass. Non-standard residues stand in square brackets, D forms with d. Residues, ends and D or L forms follow the SMILES beside them. *: point of attachment. Phe(4-guanidino) = N=C(N)Nc1ccc(C[C@H](N)C(=O)O)cc1; Bip = N[C@@H](Cc1ccc(-c2ccccc2)cc1)C(=O)O; Dip = N[C@H](C(=O)O)C(c1ccccc1)c1ccccc1; Phe(4-NH2) = Nc1ccc(C[C@H](N)C(=O)O)cc1; hArg = N=C(N)NCCCC[C@H](N)C(=O)O; Agp = N=C(N)NC[C@H](N)C(=O)O; NHPhenethyl = c1ccc(CCN*)cc1; Orn = NCCC[C@H](N)C(=O)O; NHBn = c1ccc(CN*)cc1

Experiments:
Staphylococcus aureus [1] = experiment: Antibacterial activity against Staphylococcus aureus ATCC 25923; assay type: functional
[2] = Stability of the compound in 0.1 M NH4HCO3 buffer at pH 8.2 assessed as half life in presence of chymotrypsin; assay type: physicochemical; settings: for t1/2: isolated protein; for half-life: chymotrypsin in NH4HCO3 buffer
How it was run: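 Peptide 1 mg/mL stock; chymotrypsin 1 mg per 50 mL buffer; both diluted tenfold into 0.1 M NH4HCO3 pH 8.2 and incubated at 37 °C. Aliquots quenched with water/acetonitrile 60/40 containing 0.5% TFA and run on RP-HPLC. Half-life calculated from 214 nm peak areas over the first 5 h. Under 10% degradation at 24 h counted as stable. Enzyme-free samples at 0 and 24 h served as controls.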

Staphylococcus aureus [3] = experiment: Antibacterial activity against methicillin-resistant Staphylococcus aureus ATCC 33591; assay type: functional
[4] = Toxicity in human RBC assessed as hemolysis at 1 mM after 30 mins relative to control; assay type: cell-based, Erythrocyte; settings: red blood cells (RBC), read-out: Activity
How it was run: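 Fresh heparinized human erythrocytes, washed in normal saline. Peptides at 25–1000 μg/mL with 1% v/v final erythrocytes, 30 min at 37 °C with agitation. Supernatant OD read at 405 nm. Saline served as 0% and 1% Triton X as 100% hemolysis; percent lysis taken relative to their difference.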

Escherichia coli = experiment: Antibacterial activity against Escherichia coli ATCC 25922; assay type: functional
[5] = Binding affinity to chymotrypsin by isothermal titration […]
How it was run: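 Isothermal titration calorimetry at 25 °C in 0.1 M NH4HCO3 pH 8.2. Peptide (2.1 mM in syringe) injected in 20 aliquots of 5 μL into stirred (150 rpm) chymotrypsin (0.1 mM), 400 s between injections. First injection point discarded. KD fitted from heats of interaction.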

Question: Which MIC (Staphylococcus aureus [1]) does the source give for `N=C(N)NCCC[C@H](N)C(=O)N[C@@H](Cc1c[nH]c2ccccc12)C(=O)N[C@@H](CNC(=N)N)C(=O)NCc1ccccc1` (H-Arg-Trp-[Agp]-NHBn) here?
Answer: 54 µM (≈ 31.2 µg/mL)

Question: And the t1/2 [2]?
Answer: Stable

Question: What about the MIC (Staphylococcus aureus [3]) of the same compound?
Answer: 16 µM (≈ 9.24 µg/mL)

Question: And the hemolysis at 0.5 h, 1000 µM [4]?
Answer: > 2%

Question: And the Activity (Escherichia coli)?
Answer: >200 µM

Question: And the Kd [5]?
Answer: 61.1 µM

Question: What does the source list for `N=C(N)NCCC[C@H](NC(=O)[C@H](Cc1c[nH]c2ccccc12)NC(=O)[C@@H](N)CCCNC(=N)N)C(=O)NCCc1ccccc1` (H-Arg-Trp-Arg-NHPhenethyl)?
Answer: MIC (Staphylococcus aureus [1]): 52 µM (≈ 32.2 µg/mL); half-life [2]: 30 min; MIC (Staphylococcus aureus [3]): 26 µM (≈ 16.1 µg/mL); Activity (Escherichia coli): >200 µM

Question: With `N=C(N)NCCC[C@H](NC(=O)[C@@H](NC(=O)[C@@H](N)CCCNC(=N)N)C(c1ccccc1)c1ccccc1)C(=O)NCc1ccccc1` (H-Arg-[Dip]-Arg-NHBn) as the compound, how does the MIC (Staphylococcus aureus [1]) read?
Answer: 25 µM (≈ 16.1 µg/mL)

Question: And the t1/2 [2]?
Answer: Stable

Question: What about the MIC (Staphylococcus aureus [3]) of the same compound?
Answer: 10 µM (≈ 6.43 µg/mL)

Question: And the hemolysis at 0.5 h, 1000 µM [4]?
Answer: > 10%

Question: And the Activity (Escherichia coli)?
Answer: >200 µM

Question: What does the source list for `N=C(N)NCCC[C@H](NC(=O)[C@@H](N)CCCNC(=N)N)C(=O)N[C@@H](Cc1c[nH]c2ccccc12)C(=O)NCc1ccccc1` (H-Arg-Arg-Trp-NHBn)?
Answer: MIC (Staphylococcus aureus [1]): 79 µM (≈ 47.9 µg/mL); half-life [2]: 420 min; MIC (Staphylococcus aureus [3]): 26 µM (≈ 15.7 µg/mL); Activity (Escherichia coli): >200 µM

Question: With `NC(=O)[C@H](CCCN=C(N)N)NC(=O)[C@H](Cc1c[nH]c2ccccc12)NC(=O)[C@@H](N)CCCN=C(N)N` (H-Arg-Trp-Arg-NH2) as the compound, how does the MIC (Staphylococcus aureus [1]) read?
Answer: > 200 µM

Question: And the half-life [2]?
Answer: 300 min

Question: And the MIC (Staphylococcus aureus [3])?
Answer: > 200 µM

Question: And the hemolysis at 0.5 h, 1000 µM [4]?
Answer: > 134%

Question: What about the Activity (Escherichia coli) of the same compound?
Answer: >200 µM

Question: For `N=C(N)NCCC[C@H](N)C(=O)N[C@@H](Cc1c[nH]c2ccccc12)C(=O)N[C@@H](CCCCN)C(=O)NCc1ccccc1` (H-Arg-Trp-Lys-NHBn), which MIC (Staphylococcus aureus [1]) is on record?
Answer: 163 µM (≈ 94.2 µg/mL)

Question: What about the half-life [2] of the same compound?
Answer: 240 min

Question: What about the MIC (Staphylococcus aureus [3]) of the same compound?
Answer: 54 µM (≈ 31.2 µg/mL)

Question: What about the Activity (Escherichia coli) of the same compound?
Answer: >200 µM

Question: Which results are given for `N=C(N)NCCCC[C@H](NC(=O)[C@H](Cc1c[nH]c2ccccc12)NC(=O)[C@@H](N)CCCNC(=N)N)C(=O)NCc1ccccc1` (H-Arg-Trp-[hArg]-NHBn)?
Answer: MIC (Staphylococcus aureus [1]): 78 µM (≈ 48.3 µg/mL); half-life [2]: 60 min; MIC (Staphylococcus aureus [3]): 52 µM (≈ 32.2 µg/mL); Activity (Escherichia coli): >200 µM

Question: What does the source list for `N=C(N)NCCC[C@H](N)C(=O)N[C@@H](Cc1ccc(N)cc1)C(=O)N[C@@H](Cc1c[nH]c2ccccc12)C(=O)NCc1ccccc1` (H-Arg-[Phe(4-NH2)]-Trp-NHBn)?
Answer: MIC (Staphylococcus aureus [1]): 157 µM (≈ 96 µg/mL); half-life [2]: 1020 min; MIC (Staphylococcus aureus [3]): 79 µM (≈ 48.3 µg/mL); Activity (Escherichia coli): >200 µM

Question: Which MIC (Staphylococcus aureus [1]) does the source give for `N=C(N)NCCC[C@H](N)C(=O)N[C@@H](Cc1c[nH]c2ccccc12)C(=O)N[C@@H](Cc1ccc(N)cc1)C(=O)NCc1ccccc1` (H-Arg-Trp-[Phe(4-NH2)]-NHBn) here?
Answer: 157 µM (≈ 96 µg/mL)

Question: What about the t1/2 [2] of the same compound?
Answer: Stable

Question: And the MIC (Staphylococcus aureus [3])?
Answer: 79 µM (≈ 48.3 µg/mL)

Question: What about the hemolysis at 0.5 h, 1000 µM [4] of the same compound?
Answer: > 5%

Question: And the Activity (Escherichia coli)?
Answer: >200 µM

Question: For `N=C(N)NCCC[C@H](N)C(=O)N[C@@H](Cc1c[nH]c2ccccc12)C(=O)N[C@@H](Cc1ccc(NC(=N)N)cc1)C(=O)NCc1ccccc1` (H-Arg-Trp-[Phe(4-guanidino)]-NHBn), which MIC (Staphylococcus aureus [1]) is on record?
Answer: 50 µM (≈ 32.7 µg/mL)

Question: What about the half-life [2] of the same compound?
Answer: 240 min

Question: What about the MIC (Staphylococcus aureus [3]) of the same compound?
Answer: 10 µM (≈ 6.54 µg/mL)

Question: What about the Activity (Escherichia coli) of the same compound?
Answer: >200 µM

Question: With `N=C(N)NCCC[C@H](NC(=O)[C@H](Cc1c[nH]c2ccccc12)NC(=O)[C@@H](N)CCCNC(=N)N)C(=O)NCc1ccccc1` (H-Arg-Trp-Arg-NHBn) as the compound, how does the MIC (Staphylococcus aureus [1]) read?
Answer: 79 µM (≈ 47.9 µg/mL)

Question: And the half-life [2]?
Answer: 120 min

Question: And the MIC (Staphylococcus aureus [3])?
Answer: 132 µM (≈ 80 µg/mL)

Question: And the hemolysis at 0.5 h, 1000 µM [4]?
Answer: > 5%

Question: What about the Activity (Escherichia coli) of the same compound?
Answer: >200 µM

Question: Which results are given for `N=C(N)NCCC[C@H](NC(=O)[C@H](Cc1ccccc1)NC(=O)[C@@H](N)CCCNC(=N)N)C(=O)NCc1ccccc1` (H-Arg-Phe-Arg-NHBn)?
Answer: MIC (Staphylococcus aureus [1]): 165 µM (≈ 93.5 µg/mL); half-life [2]: 180 min; MIC (Staphylococcus aureus [3]): 83 µM (≈ 47 µg/mL); Activity (Escherichia coli): >200 µM

Question: Which MIC (Staphylococcus aureus [1]) does the source give for `N=C(N)NCCC[C@H](N)C(=O)N[C@@H](Cc1c[nH]c2ccccc12)C(=O)N[C@@H](CCCN)C(=O)NCc1ccccc1` (H-Arg-Trp-[Orn]-NHBn) here?
Answer: 110 µM (≈ 62 µg/mL)

Question: What about the half-life [2] of the same compound?
Answer: 1200 min

Question: What about the MIC (Staphylococcus aureus [3]) of the same compound?
Answer: 55 µM (≈ 31 µg/mL)

Question: And the hemolysis at 0.5 h, 1000 µM [4]?
Answer: > 1%

Question: What about the Activity (Escherichia coli) of the same compound?
Answer: >200 µM

Question: Which MIC (Staphylococcus aureus [1]) does the source give for `N=C(N)NCCC[C@H](NC(=O)[C@H](Cc1ccc(-c2ccccc2)cc1)NC(=O)[C@@H](N)CCCNC(=N)N)C(=O)NCc1ccccc1` (H-Arg-[Bip]-Arg-NHBn) here?
Answer: 10 µM (≈ 6.43 µg/mL)

Question: What about the t1/2 [2] of the same compound?
Answer: Stable

Question: And the MIC (Staphylococcus aureus [3])?
Answer: 15 µM (≈ 9.64 µg/mL)

Question: And the hemolysis at 0.5 h, 1000 µM [4]?
Answer: > 5%

Question: What about the Activity (Escherichia coli) of the same compound?
Answer: >200 µM

Question: What about the Kd [5] of the same compound?
Answer: 18.4 µM

Question: For `N=C(N)NCCC[C@H](N)C(=O)N[C@@H](Cc1ccc(NC(=N)N)cc1)C(=O)N[C@@H](Cc1c[nH]c2ccccc12)C(=O)NCc1ccccc1` (H-Arg-[Phe(4-guanidino)]-Trp-NHBn), which MIC (Staphylococcus aureus [1]) is on record?
Answer: 50 µM (≈ 32.7 µg/mL)

Question: What about the t1/2 [2] of the same compound?
Answer: Stable

Question: What about the MIC (Staphylococcus aureus [3]) of the same compound?
Answer: 15 µM (≈ 9.81 µg/mL)

Question: And the hemolysis at 0.5 h, 1000 µM [4]?
Answer: > 2%

Question: And the Activity (Escherichia coli)?
Answer: >200 µM
